Source: paper PMC3528827 (ACS chemical biology, 2012)

Columns and labels:
F263L S1P3 [1] = target: T1, F263L S1P3 (Homo sapiens, UniProt Q99500, F263L); experiment: MAPmates multiplex assay pERK1/2; type: cell-based
S1P4 = conditions: read-out: S1P4 EC50; in vitro; cited from earlier work
S1P3 [2] = target: T2, S1P3 (Homo sapiens, UniProt Q99500); experiment: S1P3-NFAT β-lactamase reporter; type: cell-based; conditions: S1P3-CHO cells, calcium flux dependent β-lactamase assay
Outline: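 CHO cells stably expressing human S1P3 and an NFAT-β-lactamase reporter, plated at 1 × 10^6/mL in phenol red-free DMEM with 0.5% charcoal/dextran FBS and held overnight at 37°C, 5% CO2. S1P dilution series plus six fixed allosteric-agonist levels (EC0–EC80), single-agonist controls, 4 h at 37°C. β-Lactamase FRET substrate with probenecid added, 2 h at room temperature. Read at ex 405 / em 535 and 460 nm. Mean ± SEM.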

Solubility = type: physicochemical
M98A mutant S1P3 = M98A mutant S1P3 (Homo sapiens, UniProt Q99500, M98A); experiment: ERK phosphorylation, M98A mutant S1P3 Jump-In CHO cells; type: cell-based
Outline: (§1)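 Jump-In TI CHO-K cells carrying N-terminal triple-HA-tagged WT or point-mutant S1P3, stably retargeted and selected 4 weeks with blasticidin 10 μg/mL. Serum-starved 4 h, then exposed 5 min to increasing agonist. For antagonism, 1 uM antagonist was added 15 min beforehand or premixed with agonist. Phospho-p44/42 MAPK (Thr202/Tyr204) measured by sandwich ELISA; EC50 fitted from dose-response curves.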

R114A mutant S1P3 = R114A mutant S1P3 (Homo sapiens, UniProt Q99500, R114A); experiment: ERK phosphorylation, R114A mutant S1P3 Jump-In CHO cells; type: cell-based; conditions: R114A mutant vs WT
Outline: as §1

F263L S1P3 [3] = target: T1, F263L S1P3; experiment: ERK phosphorylation, F263L mutant S1P3; type: cell-based; conditions: ERK phosphorylation assay, vs WT
Outline: as §1

W256L S1P3 = W256L S1P3 (Homo sapiens, UniProt Q99500, W256L); experiment: ERK phosphorylation, W256L mutant S1P3; type: cell-based; conditions: ERK phosphorylation assay, vs WT
Outline: as §1

[4] = test system: panel of 55 GPCRs, ion channels, and transporters; experiment: Ricerca profiling panel
S1P1 = conditions: read-out: S1P1 EC50; in vitro; cited from earlier work
S1P5 = conditions: read-out: S1P5 EC50; in vitro; cited from earlier work
S1P3 [5] = target: T2, S1P3; experiment: Receptor assays coupled to Gi and Gq; type: cell-based; conditions: ERK phosphorylation, calcium flux, β-arrestin, NFAT-β-lactamase assays
S1P3 [6] = target: T2, S1P3; experiment: Ligand-induced ERK phosphorylation; type: cell-based; conditions: for ERK phosphorylation response: WT S1P3 Jump-In CHO cells
Outline: as §1

S1P2 = conditions: read-out: S1P2 EC50; in vitro; cited from earlier work
[7] = target: WT, W256L, and F263L mutant S1P3 (Homo sapiens, UniProt Q99500); experiment: [33P]S1P radioligand binding and competition, Jump-In CHO cells; conditions: 0.1 nM [33P]S1P, W256L and F263L Jump-In cell lines (all cell lines)
Outline: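 Jump-In TI CHO-K cells (5 × 105) stably expressing WT, W256L or F263L S1P3, serum-starved 4 h. Incubated 30 min at 4 °C with 0.1 nM [33P]S1P plus increasing competitor in 20 mM Tris-HCl pH 7.5, NaCl, NaF, EDTA, Na3VO4, 0.5% fatty-acid-free BSA and protease inhibitors. Washed three times cold, lysed in 0.5% SDS, scintillation-counted. Normalized to each line's uncompeted binding (100%).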

[8] = Stability in biological systems; type: in vitro ADME
[9] = test system: full panel of S1P receptors; experiment: Profiling against the full panel of S1P receptors; type: cell-based; conditions: Supporting Table S3
[10] = ERK phosphorylation, SPM-242 at 1 uM

T2 sequence (Q99500 whole entry): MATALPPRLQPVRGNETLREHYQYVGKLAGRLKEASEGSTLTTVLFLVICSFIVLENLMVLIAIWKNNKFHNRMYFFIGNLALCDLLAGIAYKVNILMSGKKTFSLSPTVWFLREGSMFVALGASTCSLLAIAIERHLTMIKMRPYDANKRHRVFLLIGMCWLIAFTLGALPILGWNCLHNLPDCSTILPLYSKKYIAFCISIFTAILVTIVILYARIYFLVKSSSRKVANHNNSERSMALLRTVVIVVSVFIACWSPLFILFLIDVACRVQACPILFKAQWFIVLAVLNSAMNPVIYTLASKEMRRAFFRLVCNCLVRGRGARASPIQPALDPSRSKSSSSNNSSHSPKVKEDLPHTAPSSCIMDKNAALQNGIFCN
T1 sequence (Q99500 whole entry F263L): as the sequence (Q99500 whole entry) above, with F263L counted along it
WT, W256L, and F263L mutant S1P3, sequence (Q99500 whole entry W256L/F263L): as the sequence (Q99500 whole entry) above, with W256L, F263L counted along it
R114A mutant S1P3, sequence (Q99500 whole entry R114A): as the sequence (Q99500 whole entry) above, with R114A counted along it
W256L S1P3, sequence (Q99500 whole entry W256L): as the sequence (Q99500 whole entry) above, with W256L counted along it
M98A mutant S1P3, sequence (Q99500 whole entry M98A): as the sequence (Q99500 whole entry) above, with M98A counted along it

| Compound | receptor activation (pERK1/2) compared to WT S1P3 (F263L S1P3 [1]) | EC50 (S1P4) [µM] | response on co-application of S1P and CYM-5541 (S1P3 [2]) | solubility (Solubility) | ERK phosphorylation response (M98A mutant S1P3) | ERK phosphorylation response (R114A mutant S1P3) | effect of F263L mutation on ligand-induced receptor activation (F263L S1P3 [3]) | effect of W256L mutation on ligand-induced receptor activation (W256L S1P3) | activity in Ricerca profiling panel [4] | EC50 (S1P1) [µM] | EC50 (S1P5) [µM] | signalling bias compared to S1P (S1P3 [5]) | ERK phosphorylation response (S1P3 [6]) | agonist efficacy: maximum level of ERK phosphorylation compared with S1P (S1P3 [6]; WT S1P3 Jump-In stable CHO cells) | EC50 (S1P2) [µM] | competition for [33P]S1P binding [7] | stability of phosphate-ester bond [8] | right-shift of the concentration response curve of S1P (S1P3 [6]; [10]) [fold] | shift of the concentration response curve of CYM-5541 (S1P3 [6]; [10]) [fold] | selectivity among S1P receptors [9] |
| --- | --- | --- | --- | --- | --- | --- | --- | --- | --- | --- | --- | --- | --- | --- | --- | --- | --- | --- | --- | --- |
| O=C(c1cc(C2CC2)on1)N(C1CCCCC1)C1CCCCC1 [CYM-5541, N,N-dicyclohexyl(5-cyclopropylisoxazol-3-yl)carboxamide] | significantly diminished receptor activation | > 50 | additive and no synergy was observed | low solubility | agonist dose-dependent ERK phosphorylation | comparable for WT and R114A | shifted CYM-5541-induced receptor activation | did not affect | no significant activities | > 10 | > 25 | no such differences were observed | agonist dose-dependent ERK phosphorylation | full agonist | > 50 | unable to compete | – | – | – | – |
| CCCCCCCCCCCCC/C=C/[C@@H](O)[C@@H](N)COP(=O)(O)O [S1P, Sphingosine 1-phosphate, reference compound] | – | – | – | – | agonist dose-dependent ERK phosphorylation | unable to respond | not S1P-induced activation | did not affect | – | – | – | – | agonist dose-dependent ERK phosphorylation | – | – | competitively reversed in a dose dependent manner | – | – | – | – |
| NC(CO)(CCc1ccc(Sc2cccc(O)c2)cc1Cl)COP(=O)(O)O (single isomer, unassigned; (+)) [SPM-242, (+)-2-amino-4-(2-chloro-4-((3-hydroxyphenyl)thio)phenyl)-2-(hydroxymethyl)butyl dihydrogen phosphate] | – | – | – | low solubility | – | – | – | – | – | – | – | – | – | – | – | reversed [^33P]S1P binding competitively in a dose dependent manner | extremely labile | 152 | 6 | selective for S1P3 |
